These results are taken from ChEMBL document CHEMBL4257478, “Design, synthesis and evaluation of (R)-3-(7-(methyl(7H-pyrrolo[2,3-d]pyrimidin-4-yl)amino)-5-azaspiro[2.4]heptan-5-yl)-3-oxopropanenitrile as a JAK1-selective inhibitor” (Medchemcomm, 2018).

The target of series [1] is Tyrosine-protein kinase JAK1 (Homo sapiens, UniProt P23458). Briefly: Inhibition of human JAK1 at 1 uM using GEEPLYWSFPAKKK as substrate after 40 mins in presence of [gamma-33P-ATP] by scintillation counting method relative to control.
Series [2] is described as follows: MRT in Sprague-Dawley rat at 10 mg/kg, po after 0.25 to 24 hrs by LC-MS/MS method. It counts as ADME, organism-based. To be noted: in vivo. The method in brief: (§1)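 Male Sprague Dawley rats, 7-8 weeks old, n=4 per group. IV dose 5 mg/kg free base in 10% ethanol/90% PEG400; oral dose 10 mg/kg as corn oil suspension after 16 h fast. Blood taken 0.08-24 h (IV) or 0.25-24 h (PO). Plasma diluted in acetonitrile with internal standard, analysed by LC-MS/MS, parameters by non-compartmental analysis.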

Series [3] is described as follows: Half life in Sprague-Dawley rat at 5 mg/kg, iv after 0.08 to 24 hrs by LC-MS/MS method. The following applies: in vivo. In kind it is ADME, organism-based. The method in brief: as §1
The nature of series [4]: Half life in Sprague-Dawley rat at 10 mg/kg, po after 0.25 to 24 hrs by LC-MS/MS method. To be noted: in vivo. In kind it is ADME, organism-based. The method in brief: as §1
Series [5] relates to Rattus norvegicus. Briefly: AUC (0 to t) in Sprague-Dawley rat at 10 mg/kg, po after 0.25 to 24 hrs by LC-MS/MS method. In kind it is ADME, organism-based. More on the design: time lower 0.25 hr, dose 10 mg/kg, time upper 24 hr, route oral. The following applies: in vivo. A digest of the protocol: as §1
Series [6] can be described thus: Tmax in Sprague-Dawley rat at 10 mg/kg, po after 0.25 to 24 hrs by LC-MS/MS method. In kind it is ADME, organism-based. To be noted: in vivo. The method in brief:
(§2)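 Male Sprague Dawley rats, 7–8 weeks old, n=4, fasted 16 h. Free base given at 10 mg/kg po as a corn oil suspension (5 mL/kg); a 5 mg/kg iv arm used 10% ethanol/90% PEG400. Plasma sampled 0.25–24 h, acetonitrile-precipitated with internal standard, and measured by LC-MS/MS. Parameters derived by non-compartmental analysis.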

Series [7] is described as follows: Oral bioavailability in Sprague-Dawley rat at 10 mg/kg after 0.25 to 24 hrs by LC-MS/MS method. In kind it is ADME, organism-based. The following applies: in vivo. A digest of the protocol:
as §2

The subject of series [8] is Rattus norvegicus. Briefly: AUC (0 to infinity) in Sprague-Dawley rat at 10 mg/kg, po after 0.25 to 24 hrs by LC-MS/MS method. It counts as ADME, organism-based. More on the design: dose 10 mg/kg, route oral, time infinity. To be noted: in vivo. The method in brief:
as §1

A short description of series [9]: Cmax in Sprague-Dawley rat at 10 mg/kg, po after 0.25 to 24 hrs by LC-MS/MS method. Further details: dose 10 mg/kg, route oral. It counts as ADME, organism-based. To be noted: in vivo. The method in brief: as §1
Series [10] has as its system Rattus norvegicus. Put plainly: AUC (0 to t) in Sprague-Dawley rat at 5 mg/kg, iv after 0.08 to 24 hrs by LC-MS/MS method. In kind it is ADME, organism-based. More on the design: time upper 24 hr, time lower 0.08 hr, dose 5 mg/kg, route intravenous. To be noted: in vivo. The method in brief:
as §1

A short description of series [11]: MRT in Sprague-Dawley rat at 5 mg/kg, iv after 0.08 to 24 hrs by LC-MS/MS method. To be noted: in vivo. It counts as ADME, organism-based. A digest of the protocol: as §1
Series [12] concerns Rattus norvegicus. Put plainly: AUC (0 to infinity) in Sprague-Dawley rat at 5 mg/kg, iv after 0.08 to 24 hrs by LC-MS/MS method. In kind it is ADME, organism-based. More on the design: dose 5 mg/kg, time infinity, route intravenous. To be noted: in vivo. A digest of the protocol:
as §1

Tyrosine-protein kinase JAK1, sequence (P23458 whole entry): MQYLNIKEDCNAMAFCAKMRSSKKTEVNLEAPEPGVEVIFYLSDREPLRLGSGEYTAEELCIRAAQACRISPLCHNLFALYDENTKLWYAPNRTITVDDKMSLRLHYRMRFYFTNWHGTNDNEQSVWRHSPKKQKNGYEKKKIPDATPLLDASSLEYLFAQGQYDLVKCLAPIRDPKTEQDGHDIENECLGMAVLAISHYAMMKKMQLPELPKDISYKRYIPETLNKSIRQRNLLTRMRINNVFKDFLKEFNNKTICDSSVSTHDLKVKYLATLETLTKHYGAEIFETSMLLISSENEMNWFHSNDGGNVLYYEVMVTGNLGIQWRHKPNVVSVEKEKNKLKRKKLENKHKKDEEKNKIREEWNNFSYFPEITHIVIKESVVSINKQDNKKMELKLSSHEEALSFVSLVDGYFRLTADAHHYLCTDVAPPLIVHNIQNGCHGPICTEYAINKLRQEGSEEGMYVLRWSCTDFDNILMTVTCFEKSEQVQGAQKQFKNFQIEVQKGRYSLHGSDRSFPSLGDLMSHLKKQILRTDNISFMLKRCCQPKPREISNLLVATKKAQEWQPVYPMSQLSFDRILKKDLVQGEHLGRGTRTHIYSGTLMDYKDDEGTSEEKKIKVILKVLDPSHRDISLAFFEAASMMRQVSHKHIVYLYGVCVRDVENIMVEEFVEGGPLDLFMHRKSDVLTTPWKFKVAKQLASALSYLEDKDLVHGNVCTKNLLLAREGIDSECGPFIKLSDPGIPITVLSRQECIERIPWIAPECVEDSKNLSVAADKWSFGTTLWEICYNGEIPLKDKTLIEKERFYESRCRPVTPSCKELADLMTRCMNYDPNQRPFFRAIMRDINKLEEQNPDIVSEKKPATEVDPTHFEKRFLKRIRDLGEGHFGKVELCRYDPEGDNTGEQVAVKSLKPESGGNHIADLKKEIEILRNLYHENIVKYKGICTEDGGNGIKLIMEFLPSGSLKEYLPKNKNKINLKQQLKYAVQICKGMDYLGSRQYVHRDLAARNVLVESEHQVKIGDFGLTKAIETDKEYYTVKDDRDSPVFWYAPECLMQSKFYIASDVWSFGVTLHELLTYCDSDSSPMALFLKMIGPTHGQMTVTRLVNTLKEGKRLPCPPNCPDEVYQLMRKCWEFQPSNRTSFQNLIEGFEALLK

As a reminder, the inhibition is the relative decrease from the control value, in per cent. For `CN(c1ncnc2[nH]ccc12)C1CN(C(=O)CC#N)CC12CC2` (racemic), the inhibition in series [1] is 95%.
Still for that read-out and setting: in the case of `CN(c1ncnc2[nH]ccc12)C1CCN(C(=O)CC#N)CC1` it was 49%; in that of `N#CCC(=O)N1CCCC(COc2ncnc3[nH]ccc23)C1` (stereo unspecified), 30%.
Usually MRT stands for the average time that molecules of a dose stay in the body. What is called half-life is how long it takes for the measured level to halve. Lower therefore signals rapid decline. A word on the Tmax: it is the time from dosing to the highest level. What is called bioavailability is the share of a dose that reaches the circulation, judged against a reference dose that is usually intravenous. High values mean much systemic uptake, low ones little systemic uptake. As a reminder, the AUC is the area under the concentration-time curve, a measure of exposure. As a reminder, the Cmax is the maximum level reached in the sampled fluid or tissue. For `CN(c1ncnc2[nH]ccc12)[C@H]1CN(C(=O)CC#N)CC12CC2.Cl`, the values for the MRT in [2] and in series [11] were 1.6 h and 0.7 h, respectively. Besides, the half-life was 0.6 h in series [3] and 1.1 h in series [4]. Also, the AUCt in the series with Rattus norvegicus [5] stood at 2400 ng·h/mL; in the series with Rattus norvegicus [10] it was 1800 ng·h/mL. For the same compound, the time to peak (Tmax) in [6] was determined as 0.4 h. Besides, the bioavailability in series [7] was 65%. The exposure (AUC) with Rattus norvegicus [8] stood at 2400 ng·h/mL; in the series on Rattus norvegicus [12], 1900 ng·h/mL. Moreover, the Cmax in [9] stood at 1300 ng/mL.
Turning to `CN(c1ncnc2[nH]ccc12)[C@H]1CN(C(=O)CC#N)CC12CC2.O=C(O)CC(O)(CC(=O)O)C(=O)O`, the MRT in series [2] was 2.3 h; in series [11] it was 1.2 h. Besides, the half-life in series [3] was 4.3 h; in series [4], 3.6 h. Also, the AUCt with Rattus norvegicus [5] was found to be 2400 ng·h/mL; in the series on Rattus norvegicus [10], 2000 ng·h/mL. Further, the Tmax in series [6] was 0.5 h. Further, the bioavailability in series [7] is 58%. Also, the values for the AUC in the series on Rattus norvegicus [8] and with Rattus norvegicus [12] were 2400 ng·h/mL and 2000 ng·h/mL, respectively. In [9], the concentration peaked (Cmax) at 1200 ng/mL.
Consider `CN(c1ncnc2[nH]ccc12)[C@H]1CN(C(=O)CC#N)CC12CC2.O=C(O)C(O)C(O)C(=O)O`, for which the MRT in series [2] is 1.5 h; in [11] it was 0.9 h. Besides, the half-life in [3] and in series [4] was 1 h each time. In addition, the AUCt in the series with Rattus norvegicus [5] turned out to be 1900 ng·h/mL; with Rattus norvegicus [10], 1400 ng·h/mL. The Tmax in [6] is 0.4 h. The bioavailability in series [7] came out at 68%. Besides, the values for the AUC with Rattus norvegicus [8] and with Rattus norvegicus [12] were 1900 ng·h/mL and 1400 ng·h/mL, respectively. The compound further gave a Cmax in [9] of 1000 ng/mL.
